In ChEMBL document CHEMBL1156146 (Bioorg Med Chem Lett, 2009):
Activity calls are given as the source filed them. The calls are words filed in the database; no cut-off is given here.

Key:
[1] = target: T1, Prostaglandin G/H synthase 2 (Homo sapiens, UniProt P35354); experiment: Inhibition of human recombinant COX-2 by enzyme immuno assay
T1 sequence (P35354 whole entry): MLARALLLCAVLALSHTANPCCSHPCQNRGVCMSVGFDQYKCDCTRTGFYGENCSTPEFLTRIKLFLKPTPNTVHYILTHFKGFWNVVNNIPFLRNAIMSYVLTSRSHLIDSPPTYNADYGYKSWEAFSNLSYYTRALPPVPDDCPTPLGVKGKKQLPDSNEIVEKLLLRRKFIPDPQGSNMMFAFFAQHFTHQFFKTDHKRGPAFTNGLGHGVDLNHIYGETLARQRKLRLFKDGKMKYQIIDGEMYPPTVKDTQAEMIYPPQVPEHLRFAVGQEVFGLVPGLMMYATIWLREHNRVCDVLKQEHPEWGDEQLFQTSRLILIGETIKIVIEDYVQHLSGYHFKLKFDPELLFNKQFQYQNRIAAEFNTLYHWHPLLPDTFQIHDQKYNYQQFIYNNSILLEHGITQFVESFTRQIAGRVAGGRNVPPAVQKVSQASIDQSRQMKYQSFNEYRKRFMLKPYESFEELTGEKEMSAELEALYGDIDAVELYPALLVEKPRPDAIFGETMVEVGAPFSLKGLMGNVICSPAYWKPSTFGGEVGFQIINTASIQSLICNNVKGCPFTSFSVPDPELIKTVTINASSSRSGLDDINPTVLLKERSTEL

[2] = Selectivity index, ratio of IC50 for ovine COX-1 to IC50 for human recombinant COX-2
Rattus norvegicus [3] = experiment: Ratio of compound ED50 to ibuprofen ED50 for inhibition of carrageenan-induced foot paw edema in po dosed rat after 3 hrs; format: functional
In short: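 Carrageenan-induced paw edema in rats, test compound given orally. […] The ratio compares the compound ED50 with the ibuprofen ED50 from this model.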

[4] = target: Prostaglandin G/H synthase 1 (Ovis aries) (UniProt P05979); experiment: Inhibition of ovine COX-1 by enzyme immuno assay
Rattus norvegicus [5] = experiment: Ratio of compound ED50 to aspirin ED50 for inhibition of carrageenan-induced foot paw edema in po dosed rat after 3 hrs; format: functional
5-lipoxygenase = target: T2, 5-lipoxygenase (Solanum tuberosum, UniProt O49150); experiment: Inhibition of potato 5-LOX after 5 mins by enzyme immuno assay
T2 sequence (O49150 whole entry): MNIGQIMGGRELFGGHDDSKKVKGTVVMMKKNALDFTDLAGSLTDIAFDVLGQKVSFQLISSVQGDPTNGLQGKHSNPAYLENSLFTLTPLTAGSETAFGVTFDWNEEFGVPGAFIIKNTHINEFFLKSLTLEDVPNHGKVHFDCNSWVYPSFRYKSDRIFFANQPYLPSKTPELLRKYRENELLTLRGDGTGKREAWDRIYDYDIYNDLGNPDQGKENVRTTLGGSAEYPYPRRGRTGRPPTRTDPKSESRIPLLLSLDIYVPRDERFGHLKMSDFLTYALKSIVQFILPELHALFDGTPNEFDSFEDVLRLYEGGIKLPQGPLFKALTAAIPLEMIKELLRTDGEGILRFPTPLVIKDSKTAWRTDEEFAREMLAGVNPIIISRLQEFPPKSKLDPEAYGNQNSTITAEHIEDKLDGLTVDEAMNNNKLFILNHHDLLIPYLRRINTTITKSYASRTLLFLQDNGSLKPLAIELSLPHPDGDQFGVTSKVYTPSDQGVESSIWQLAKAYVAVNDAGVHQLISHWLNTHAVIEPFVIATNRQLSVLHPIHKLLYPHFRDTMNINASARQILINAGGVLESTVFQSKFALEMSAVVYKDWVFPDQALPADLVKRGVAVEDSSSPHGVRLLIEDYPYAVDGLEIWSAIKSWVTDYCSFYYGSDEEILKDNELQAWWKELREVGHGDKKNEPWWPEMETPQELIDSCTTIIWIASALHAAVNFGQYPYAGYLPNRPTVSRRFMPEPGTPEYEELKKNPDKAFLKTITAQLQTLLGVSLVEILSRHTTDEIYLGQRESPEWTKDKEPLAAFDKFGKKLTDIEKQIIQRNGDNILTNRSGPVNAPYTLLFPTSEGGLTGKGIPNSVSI
In short: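 Potato 5-LOX inhibition measured with a LOX assay kit. IC50 is the mean of two determinations, deviation from the mean <10%.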

Rattus norvegicus [6] = experiment: Antiinflammatory activity against assessed as inhibition of carrageenan-induced foot paw edema in po dosed rat after 3 hrs; format: functional
In short: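 Oral dosing; edema induced by carrageenan in rat paw and measured 3 h after administration. ED50 (µmol/kg) derived from the dose–response.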

Rattus norvegicus [7] = experiment: Gastrointestinal toxicity in rat assessed ulcer index at 1.38 mmol/kg, po after 6 hrs relative to aspirin; format: organism-based; conditions: in vivo
In short: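 Rats fasted 24 h (water allowed) and dosed orally at 1.38 mmol/kg as a suspension in 1% methylcellulose. Killed 6 h later; stomachs opened along greater curvature, rinsed, and lesions measured by magnifier. Lesions up to 1 mm rated 1, 1–2 mm rated 2, >2 mm rated by length in mm. UI is summed lesion length per stomach averaged over n = 4; mean ± SEM.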

SMILES	IC50 [1] [µM]	Ratio IC50 [2]	IC50 [4] [µM]	IC50 (5-lipoxygenase) [µM]	Ratio ED50 (Rattus norvegicus [3])	Ratio ED50 (Rattus norvegicus [5])	ED50 (Rattus norvegicus [6])	UI (Rattus norvegicus [7])
O=C(O)c1cc(-c2ccc(F)cc2F)ccc1O [DIFLUNISAL]							68 µmol/kg	
O=C(O)/C=C/c1ccc(O)c(O)c1 [CAFFEIC ACID]				4				
CC(=O)Oc1ccccc1C(=O)O [ASPIRIN]							716 µmol/kg	57.4

Now from value to compound, other results behind:

IC50 [1] [µM]	Ratio IC50 [2]	IC50 [4] [µM]	IC50 (5-lipoxygenase) [µM]	SMILES	Ratio ED50 (Rattus norvegicus [3])	Ratio ED50 (Rattus norvegicus [5])	ED50 (Rattus norvegicus [6])	UI (Rattus norvegicus [7])
2.6	> 38	> 100	0.28	CC(=O)NS(=O)(=O)c1cc(-c2ccn(C(F)F)c(=O)c2)ccc1C(=O)O	1.3	2.8	258 µmol/kg	
0.98	> 15	15.4	0.37	O=C(O)c1cc(-c2ccn(C(F)F)c(=O)c2)ccc1O		1.6	434 µmol/kg	0
4.4	> 22	> 100	4.7	O=C(O)c1ccc(-c2ccn(C(F)F)c(=O)c2)cc1O		1.4	497 µmol/kg	0
17.6	> 5	> 100	0.32	CC(=O)NS(=O)(=O)c1ccc(-c2ccn(C(F)F)c(=O)c2)cc1C(=O)O			inactive	
